Measurements as given in the array DNA melting data of Ke et al. (doi:10.1101/2024.01.08.574731).

How the values were obtained:
[1] = folding enthalpy; higher = less favourable; fluorescence melt of hairpins on a sequencing array, two-state fit; details: sodium 0.088 M
How it was run: (§1)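 To match UV melts, fitted temperatures were raised by 9.35 °C. These fits were bootstrapped two-state models that gave melting temperature and folding enthalpy, combined by inverse variance over four replicates. The input was normalised Cy3 fluorescence of library hairpins with annealed Cy3 and quencher oligos on a sequenced MiSeq flow cell, imaged in 50 mM Na-HEPES pH 8.0, 25 mM NaCl in 2.5 °C steps up to 60 °C.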

[2] = melting temperature; fluorescence melt of hairpins on a sequencing array, two-state fit, raised by 9.35 °C to match UV melts; details: sodium 0.088 M
How it was run: as §1

Sequence | folding enthalpy [1] [kcal/mol] | Tm [2] [°C]
GGGACACGAAAGTGCCCC (((.(((....))).))) | -37.8 | 63.1
GGGACAGGAAACCGTCCC (((((.(....).))))) | -36.2 | 52.8
GGGACAGGAAACTATCCC ((((.((....)).)))) | -29.4 | 35.4
GGGACCGAAAGGTCACCC ((((((....)))..))) | -12.2 | 56.9
GGGACCGAAAGGTCTCCC ((((((....)))..))) | -11.7 | 51.9
GGGACCGAAAGGTTCCCC ((((((....)))..))) | -15.4 | 59.7
GGGACCGGAAACGGCCCC (((.(((....))).))) | -37 | 62.5
GGGACCGGAAACGGTCTC (.(((((....))))).) | -13.2 | 59.2
GGGACCGGAAACGGTTCC ((.((((....)))).)) | -42.5 | 62.6
GGGACCTCGAAAGAGCCC (((..(((....)))))) | -19.4 | 35.3
GGGACGGGAAACCATCCC ((((.((....)).)))) | -31.6 | 44.7
GGGACGGGAAACCGCCCC (((.(((....))).))) | -44.1 | 57.3
GGGACGGGAAACTGTCCC (((((.(....).))))) | -39.8 | 57.8
GGGACTACGAAAGTACCC (((..(((....)))))) | -19.5 | 36.1
GGGACTCGAAAGAGCCC (((.(((....)))))) | -28.8 | 54.9
GGGACTGGAAACAATCCC ((((.((....)).)))) | -27.6 | 37.9
GGGACTGGAAACGGTTCC ((.((.(....).)).)) | -18.9 | 42
GGGAGACGAAAGTCGCCC (((.(((....))).))) | -33 | 66
GGGAGCGAAAGCTAACCC ((((((....)))..))) | -16.1 | 45
GGGAGCGAAAGCTTCCCC ((((((....)))..))) | -12.9 | 61
GGGAGCGGAAACGCCCCC (((.(((....))).))) | -27.4 | 61.4
GGGAGCGGAAACGCTCTC (.(((((....))))).) | -14.5 | 58.4
GGGAGGACGAAAGTCCCC (((..(((....)))))) | -11.6 | 53.1

Sequence | folding enthalpy [1] [kcal/mol] | Tm [2] [°C]
GGGAGTCCGAAAGGACCC (((..(((....)))))) | -14 | 53.6
GGGAGTCGAAAGACGCCC (((.(((....))).))) | -30 | 64.3
GGGAGTGGAAACGCTCTC (.(((.(....).))).) | -17.8 | 39.7
GGGAGTGGAAACGCTTCC ((.((.(....).)).)) | -20.7 | 39
GGGATAGAAATATCCC ((((((....)))))) | -30.3 | 51.1
GGGATAGGAAACTATCTC (.(((((....))))).) | -25.3 | 39.8
GGGATCCGAAAGGACCC (((.(((....)))))) | -36.5 | 55.7
GGGATCGAAAGATACCCC ((((((....)))..))) | -18.1 | 51.6
GGGATCGAAAGATGCCCC ((((((....)))..))) | -15 | 49.2
GGGATCGAAAGATGTCCC ((((((....)))..))) | -17.3 | 35.9
GGGATCGGAAACGACCCC (((.(((....))).))) | -37.5 | 52.4
GGGATCGGAAACGGTCTC (.((.((....)).)).) | -22.1 | 39.6
GGGATGACGAAAGTCCCC (((..(((....)))))) | -18.4 | 42.9
GGGATGGGAAACCATCCC (((((((....))))))) | -41.5 | 67.4
GGGATGGGAAACTGTCCC ((((..(....)..)))) | -31.3 | 43.5
GGGATTCGAAAGAACCCC (((.(((....))).))) | -34 | 49.9
GGGATTGGAAACAATCCC (((((((....))))))) | -41.9 | 60.5
GGGATTGGAAACAGTCTC (.((.((....)).)).) | -13 | 27.7
GGGATTGGAAACGATTCC ((.((.(....).)).)) | -21 | 36.9
GGGCAACGAAAGTTCCCC (((.(((....))).))) | -20.2 | 47.2
GGGCAAGAAATTGCCC ((((((....)))))) | -33.9 | 63.6
GGGCAGCCGAAAGGCCCC (((..(((....)))))) | -15.1 | 48.1
GGGCAGCGAAAGCTACCC (((.(((....))).))) | -31.2 | 57.1
